# From PubChem BioAssay AID588478 (ICCB-Longwood Screening Facility, Harvard Medical School, 2011)
# The campaign covered roughly 330,000 compounds. About 1,100 (0.33%) were called active.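 How the source made its calls: active means mean inhibition over replicate wells above about 20% (limit read from the data); inactive means the rest.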 Many of the other results were omitted from the sample, so actives are more common in it than they were.
# Molecular target: Ubiquitin carboxyl-terminal hydrolase isozyme L5 (Homo sapiens) (UniProt Q9Y5K5)
# Assay: inhibitors of human UCH37 deubiquitinase, primary screen, biochemical, Ub-AMC cleavage, fluorescence (AID 588478);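 further: 0% = compound-free wells with enzyme and 100% = wells lacking proteasome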
# Conditions: purified proteasome/UCH37, Ub-AMC cleavage fluorescence; active compounds read high; concentration not given here
# Procedure, shortened: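 assay system = human UCH37 enzyme supplied as purified proteasome complex | amount = proteasome at 0.15 nM in the dispensed enzyme solution | schedule = 30 min compound-proteasome preincubation then 25 min substrate reaction, room temperature | measured by = fluorescence, ex 355 nm, em 460 nm | benchmarks = no-proteasome wells (full inhibition) and compound-free wells (no inhibition)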
# Chain of Ubiquitin carboxyl-terminal hydrolase isozyme L5 (Homo sapiens) (Q9Y5K5 whole entry, looked up): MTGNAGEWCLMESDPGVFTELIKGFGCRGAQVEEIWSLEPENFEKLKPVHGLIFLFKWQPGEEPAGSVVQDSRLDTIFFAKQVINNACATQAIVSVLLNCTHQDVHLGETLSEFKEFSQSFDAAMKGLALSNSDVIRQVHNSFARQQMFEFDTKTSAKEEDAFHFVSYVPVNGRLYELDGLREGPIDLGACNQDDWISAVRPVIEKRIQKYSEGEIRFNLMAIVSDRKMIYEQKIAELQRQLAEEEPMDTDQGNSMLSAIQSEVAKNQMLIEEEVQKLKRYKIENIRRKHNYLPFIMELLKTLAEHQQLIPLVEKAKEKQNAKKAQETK
row,Structure (SMILES),inhibition
1,Nc1nonc1C(=O)NN=Cc1ccc(-c2cccc([N+](=O)[O-])c2)o1,9.92% (inactive)
2,COc1ccc(OCC(=O)NN=C(C)CC(=O)Nc2ccc(OC)cc2[N+](=O)[O-])cc1,5.56% (inactive)
3,O=C(NN=Cc1cccnc1)c1cccc(N2CCCC2=O)c1,2.39% (inactive)
4,Cc1cc(N2C(=O)C(=O)/C(=C(/O)c3ccc(Cl)cc3)C2c2cccc(Br)c2)no1 (configuration not stated),6.56% (inactive)
5,COC(=O)[C@H](C)[C@H]1C[C@]1(C)[C@H](NC(=O)OCc1ccccc1)c1ccccc1,31% (active)
6,O=C1c2ccccc2-c2ncnc3c(N4CCOCC4)cc(N4CCOCC4)c1c23,17.7% (inactive)
7,COc1nc(N(C)C)nc(N2CC(=O)N(CCNS(=O)(=O)c3ccc(C)cc3)C2=N)n1,-1.6% (inactive)
8,CCS(=O)(=O)C1=NSC2=NC(=O)/C(=C\c3cc(C)n(-c4cccc(OC)c4)c3C)C(=N)N21,-8.8% (inactive)
9,CC(C)COc1ccc(C(=O)OCC(=O)NCCC2=CCCCC2)cc1,1.87% (inactive)
10,CCC(=O)/C=C1\Sc2ccccc2N1CC,23.7% (active)
11,Cc1cccc(OCC(=O)NN=C/C=C/c2ccc3c(c2)OCO3)c1C,-10.5% (inactive)
12,COc1ccc(C(=O)COC(=O)c2ccc([N+](=O)[O-])s2)cc1OC,4.79% (inactive)
13,CCCCCCCCn1c2c(c(=N)c3c1CCC3)CCCC2,25.7% (active)
14,O=C(NN=Cc1ccc(-c2ccccc2[N+](=O)[O-])o1)C1COc2cc3ccccc3cc2O1 (configuration not stated),7.82% (inactive)
15,CC(Oc1cccc(Cl)c1)c1ccnc2nc(N=CN(C)C)nn12 (configuration not stated),-41% (inactive)
16,Cc1cc(/C=C2/C(=N)N3C(=NC2=O)SN=C3S(C)(=O)=O)c(C)n1-c1ccccc1,33.8% (active)

row,Structure (SMILES),inhibition
1,C=C1CC(C(=O)NN=Cc2ccccc2)C1,1.24% (inactive)
2,CCN1C(=O)CSC1=NS(=O)(=O)c1ccc(Cl)cc1,-0.232% (inactive)
3,C=CCN1C=C2C(=O)C(C)(OC(=O)CCc3ccccc3)C(=O)C=C2C=C1c1ccc(C#N)cc1 (configuration not stated),-31% (inactive)
4,O=C(O)c1ccc2c(c1)C(=O)N(c1ccc(/C=C/C(=O)c3ccccc3)cc1)C2=O,8.59% (inactive)
5,Cc1ccc(Nc2cc(C)nc3c(C)ccc([N+](=O)[O-])c23)cc1,42.3% (active)
6,COc1ccc2c(c1)c(C(=O)NN=Cc1ccc(Br)cc1)c(C)n2C,2.61% (inactive)
7,CN(CC(=O)Nc1ccc(F)cc1)C(=O)c1ccc(-c2ccc(Cl)cc2)o1,-0.892% (inactive)
8,COc1ccc(CCNC(=O)C2CCN(c3nn4c(=O)cc(C)nc4s3)CC2)cc1OC,27.9% (active)
9,CC(C)(C)c1ccc(OCc2ccc(C(=O)NN=C3CC4CC=CC34)cc2)cc1 (configuration not stated),2.62% (inactive)
10,CCCCCCC(=O)NN=CCc1ccccc1,0.89% (inactive)
11,Cc1cccc(C=NNC(=O)Cn2nccc2C)n1,-0.386% (inactive)
12,CC(C)(C)NN=Cc1cc(Cl)cc([N+](=O)[O-])c1O,6.29% (inactive)
13,Cc1cccc(-c2cc(C(=O)NN=Cc3cccnc3)c3ccccc3n2)c1,1.54% (inactive)
14,Cc1cc(=O)oc2c3c(ccc12)OCC3=NN,-22.9% (inactive)
15,CCOc1cc(C=NNC(=O)C(=O)N2CCCC2)ccc1O,7.79% (inactive)
16,CCCOc1ccc(-c2c(C(=O)NN=Cc3ccccc3)nnn2-c2nonc2N)cc1,5.85% (inactive)
